Laboratory results published in ChEMBL document CHEMBL4130356, “Design, synthesis and 2D QSAR study of novel pyridine and quinolone hydrazone derivatives as potential antimicrobial and antitubercular agents” (Eur J Med Chem, 2017).
Converted amounts (≈) assume the structure as drawn. The source made the active and inactive calls. The rule behind the calls is not given here.

Legend:
[1] = system: Aspergillus fumigatus; test: Antimicrobial activity against Aspergillus fumigatus RCMB 02568 after 48 hrs by serial dilution method; type: functional; conditions: RCMB 02568, 48 h
Summary of the method: (§1)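 Serial twofold dilution in microtiter plates starting from a 100 mmol stock in DMSO; final concentrations 125 down to 0.12 […]. Incubated at 28°C and read on a microplate reader after 48 h. Amphotericin B was the reference. Run in triplicate, with the average taken. MIC was the lowest concentration inhibiting growth.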

[2] = system: Aspergillus fumigatus; test: Antimicrobial activity against Aspergillus fumigatus RCMB 02568 assessed as diameter of zone inhibition at 100 ug/ml after 48 hrs by agar well diffusion assay; type: functional; conditions: for zone of inhibition at 100 µg/mL: RCMB 02568, 48 h, read-out: DIZ
Summary of the method: (§2)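 Agar well diffusion on malt agar plates seeded with the fungus, using 1 cm wells. Plates were held at 4°C for 1 h for diffusion, then incubated at 28°C. Inhibition zone diameters were measured at 48 h. Amphotericin B was the positive control. Run in triplicate, with the mean zone reported.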

[3] = system: Candida albicans; test: Antimicrobial activity against Candida albicans RCMB 05036 assessed as diameter of zone inhibition at 100 ug/ml after 48 hrs by agar well diffusion assay; type: functional; conditions: for zone of inhibition at 100 µg/mL: RCMB 05036, 48 h, read-out: DIZ; summary of the method: as §2
[4] = system: Streptococcus pneumoniae; test: Antimicrobial activity against Streptococcus pneumoniae RCMB 010010 assessed as diameter of zone inhibition at 100 ug/ml after 24 hrs by agar well diffusion assay; type: functional; conditions: for zone of inhibition at 100 µg/mL: RCMB 010010, 24 h, read-out: DIZ
Summary of the method: (§3)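 Agar well diffusion on nutrient agar plates seeded with the bacterium, using 1 cm wells. Plates were held at 4°C for 1 h for diffusion, then incubated at 37°C. Inhibition zone diameters were measured at 24 h. Ciprofloxacin was the positive control. Run in triplicate, with the mean zone reported.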

[5] = system: Staphylococcus aureus; test: Antimicrobial activity against Staphylococcus aureus RCMB 010028 assessed as diameter of zone inhibition at 100 ug/ml after 24 hrs by agar well diffusion assay; type: functional; conditions: for zone of inhibition at 100 µg/mL: RCMB 010028, 24 h, read-out: DIZ; summary of the method: as §3
[6] = system: Escherichia coli; test: Antimicrobial activity against Escherichia coli RCMB 010052 assessed as diameter of zone inhibition at 100 ug/ml after 24 hrs by agar well diffusion assay; type: functional; conditions: for zone of inhibition at 100 µg/mL: RCMB 010052, 24 h, read-out: DIZ; summary of the method: as §3
[7] = system: Candida albicans; test: Antimicrobial activity against Candida albicans RCMB 05036 after 48 hrs by serial dilution method; type: functional; conditions: RCMB 05036, 48 h; summary of the method: as §1
[8] = system: Streptococcus pneumoniae; test: Antimicrobial activity against Streptococcus pneumoniae RCMB 010010 after 24 hrs by serial dilution method; type: functional; conditions: RCMB 010010, 24 h
Summary of the method: as §1, with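 “37°C” for “28°C”, “24” for “48”, “Ciprofloxacin” for “Amphotericin B”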

[9] = system: Staphylococcus aureus; test: Antimicrobial activity against Staphylococcus aureus RCMB 010028 after 24 hrs by serial dilution method; type: functional; conditions: RCMB 010028, 24 h
Summary of the method: as §1, with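 “37°C” for “28°C”, “24” for “48”, “Ciprofloxacin” for “Amphotericin B”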

[10] = system: Escherichia coli; test: Antimicrobial activity against Escherichia coli RCMB 010052 after 24 hrs by serial dilution method; type: functional; conditions: RCMB 010052, 24 h
Summary of the method: as §1, with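 “37°C” for “28°C”, “24” for “48”, “Ciprofloxacin” for “Amphotericin B”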

[11] = system: Mycobacterium tuberculosis; test: Antimycobacterial activity against Mycobacterium tuberculosis RCMB 010126 clinical isolate after 7 days by MABA; type: functional
Summary of the method: (§4)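 Inoculum from fresh LJ culture resuspended in 7H9-S broth with casitone, glycerol and OADC, adjusted to McFarland No. 1 and diluted 1:20. Serial two-fold compound dilutions in 7H9-S; isoniazid reference. Incubated 7 days at 37°C in air, then Alamar blue added and incubated overnight. Percent inhibition = 1 − (test well/growth-control mean) × 100; MIC = lowest concentration preventing blue-to-pink change.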

[12] = system: Mycobacterium tuberculosis; test: Antimycobacterial activity against Mycobacterium tuberculosis RCMB 010126 clinical isolate assessed as inhibition zone after 7 days by MABA; type: functional; summary of the method: as §4
[13] = system: WI-38; test: Cytotoxicity against human WI38 cells assessed as reduction in cell viability after 24 hrs by crystal violet staining-based colorimetric method; conditions: WI-38, 24 h
Summary of the method: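 WI-38 cells were grown in DMEM with 10% FBS at 37°C and 5% CO2, then seeded at 1×10^4 cells/well. Serial twofold dilutions were added, three wells per concentration. Viability was read by crystal violet stain, solubilised in 30% acetic acid, at 490 nm. Run in triplicate. IC50 was estimated from dose-response plots.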

[14] = Selectivity index, ratio of IC50 for human WI38 cells to MIC for Mycobacterium tuberculosis RCMB 010126 clinical isolate; type: toxicity; conditions: read-out: Selectivity Index
Summary of the method: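 WI-38 human lung fibroblasts grown in DMEM with 10% FBS at 37°C and 5% CO2, seeded at 1×10^4 cells/well, and exposed to serial two-fold dilutions in triplicate. Viability read by crystal violet stain at 490 nm. IC50 taken from dose-response plots. Ratio uses this IC50 against the MABA MIC for M. tuberculosis.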

[15] = system: Pseudomonas aeruginosa; conditions: RCMB 010043, 100 ug/ml
[16] = system: Pseudomonas aeruginosa; conditions: RCMB 010043
[17] = system: Escherichia coli; test: Potency index, ratio of ciprofloxacin MIC to test compound MIC for Escherichia coli RCMB 010052; type: functional
[18] = Mycobacterium tuberculosis, RCMB 010126, 168 h

| SMILES | MIC [1] [µg/mL] | zone of inhibition at 100 µg/mL [2] [mm] | zone of inhibition at 100 µg/mL [3] [mm] | zone of inhibition at 100 µg/mL [4] [mm] | zone of inhibition at 100 µg/mL [5] [mm] | zone of inhibition at 100 µg/mL [6] [mm] | MIC [7] [µg/mL] | MIC [8] [µg/mL] | MIC [9] [µg/mL] | MIC [10] [µg/mL] | MIC [11, 18] [µg/mL] | inhibition zone (IZ) [12] | IC50 [13] [µg/mL] | selectivity ratio [14] | DIZ [15] | MIC [16] | also measured |
| --- | --- | --- | --- | --- | --- | --- | --- | --- | --- | --- | --- | --- | --- | --- | --- | --- | --- |
| COc1cccc(/C=N/NC(=O)c2ccc(-c3ccc(Cl)cc3)nc2C)c1O | 1.95 (≈ 4.93 µM) | 21.3 | 20.3 | 22.3 | 20.5 | 21.5 | 3.9 (≈ 9.85 µM) | 0.98 (≈ 2.48 µM) | 1.95 (≈ 4.93 µM) | 1.95 (≈ 4.93 µM) | 0.39 (≈ 0.985 µM) | 80.63 mm | 500 (≈ 1260 µM) | 1280 | inactive | inactive | – |
| COc1ccc(OC)c(/C=N/NC(=O)c2ccc(-c3cccc(Cl)c3)nc2C)c1 | 0.98 (≈ 2.39 µM) | 22.6 | 21.2 | 22.5 | 21.3 | 22.3 | 1.95 (≈ 4.76 µM) | 0.98 (≈ 2.39 µM) | 1.95 (≈ 4.76 µM) | 0.98 (≈ 2.39 µM) | 0.39 (≈ 0.952 µM) | 82.35 mm | 188 (≈ 459 µM) | 482 | inactive | inactive | – |
| COc1ccc(/C=N/NC(=O)c2ccc(-c3cccc(Cl)c3)nc2C)cc1OC | 3.9 (≈ 9.52 µM) | 19.3 | 17.2 | 19.6 | 17.9 | 21.6 | 15.6 (≈ 38.1 µM) | 3.9 (≈ 9.52 µM) | 7.81 (≈ 19.1 µM) | 1.95 (≈ 4.76 µM) | 0.78 (≈ 1.9 µM) | 73.58 mm | 168 (≈ 410 µM) | 215 | inactive | inactive | -logMIC [11]: 0.1079 |
| COc1ccc(/C=N/NC(=O)c2ccc(-c3ccc(Cl)cc3)nc2C)cc1OC | – | – | – | – | – | – | – | – | – | – | 1.56 (≈ 3.81 µM) | 61.32 mm | 443 (≈ 1080 µM) | 284 | inactive | – | diameter of the inhibition zone (DIZ) [2]: inactive; diameter of the inhibition zone (DIZ) [3]: inactive; diameter of the inhibition zone (DIZ) [4]: inactive; diameter of the inhibition zone (DIZ) [5]: inactive; diameter of the inhibition zone (DIZ) [6]: inactive |
| O=C(N/N=C/c1ccc(Cl)cc1Cl)c1c[nH]c2cc(Cl)ccc2c1=O | 3.9 (≈ 9.88 µM) | 20.3 | 19.6 | 22.1 | 20.6 | 24.3 | 3.9 (≈ 9.88 µM) | 0.98 (≈ 2.48 µM) | 1.95 (≈ 4.94 µM) | 0.49 (≈ 1.24 µM) | – | inactive | – | – | inactive | inactive | MIC [11]: inactive; Ratio [17]: 2 |
| Cc1nc(-c2cccc(Cl)c2)ccc1C(=O)N/N=C/c1ccc(Cl)cc1 | 1.95 (≈ 5.07 µM) | 20.3 | 17.9 | 21.3 | 19.6 | 23.7 | 3.9 (≈ 10.1 µM) | 1.95 (≈ 5.07 µM) | 1.95 (≈ 5.07 µM) | 0.49 (≈ 1.28 µM) | 6.24 (≈ 16.2 µM) | 43.25 mm | – | – | inactive | inactive | Ratio [17]: 2 |
| Cc1ccc(/C=N/NC(=O)c2ccc(-c3cccc(Cl)c3)nc2C)cc1 | – | – | – | 13.6 | 12.6 | – | – | – | – | – | 1.56 (≈ 4.29 µM) | 61.24 mm | 500 (≈ 1370 µM) | 321 | inactive | – | diameter of the inhibition zone (DIZ) [2]: inactive; diameter of the inhibition zone (DIZ) [3]: inactive; diameter of the inhibition zone (DIZ) [6]: inactive |
| COc1ccc(/C=N/NC(=O)c2ccc(-c3ccc(Cl)cc3)nc2C)cc1 | 1.95 (≈ 5.13 µM) | 20.9 | 19.2 | 21.3 | 20.1 | 20.9 | 3.9 (≈ 10.3 µM) | 1.95 (≈ 5.13 µM) | 3.9 (≈ 10.3 µM) | 1.95 (≈ 5.13 µM) | 0.78 (≈ 2.05 µM) | 70.34 mm | 500 (≈ 1320 µM) | 641 | inactive | inactive | – |
| COc1ccc(/C=N/NC(=O)c2ccc(-c3cccc(Cl)c3)nc2C)cc1 | 1.95 (≈ 5.13 µM) | 20.6 | 18.2 | 20.9 | 19.6 | 20.3 | 7.81 (≈ 20.6 µM) | 3.9 (≈ 10.3 µM) | 3.9 (≈ 10.3 µM) | 3.9 (≈ 10.3 µM) | 1.56 (≈ 4.11 µM) | 60.42 mm | 500 (≈ 1320 µM) | 321 | inactive | inactive | – |
| Cc1ccc(/C=N/NC(=O)c2c[nH]c3cc(Cl)ccc3c2=O)cc1 | 62.5 (≈ 184 µM) | 13.7 | 14.5 | 13.9 | 14.4 | 15 | 62.5 (≈ 184 µM) | 62.5 (≈ 184 µM) | 62.5 (≈ 184 µM) | 62.5 (≈ 184 µM) | – | inactive | – | – | inactive | inactive | MIC [11]: inactive |
| COc1cc(/C=N/NC(=O)c2c[nH]c3ccc(Cl)cc3c2=O)cc(OC)c1OC | 7.81 (≈ 18.8 µM) | 18.1 | 16.3 | 18.4 | 17.3 | 19.3 | 31.2 (≈ 75.2 µM) | 7.81 (≈ 18.8 µM) | 15.6 (≈ 37.6 µM) | 3.9 (≈ 9.38 µM) | – | inactive | – | – | inactive | inactive | MIC [11]: inactive |
| COc1cc(/C=N/NC(=O)c2ccc(-c3ccc(Cl)cc3)nc2C)cc(OC)c1OC | 0.98 (≈ 2.23 µM) | 21.8 | 20.4 | 21.3 | 23.4 | 21.3 | 1.95 (≈ 4.43 µM) | 1.95 (≈ 4.43 µM) | 0.98 (≈ 2.23 µM) | 1.95 (≈ 4.43 µM) | 0.78 (≈ 1.77 µM) | 68.42 mm | 41.1 (≈ 93.4 µM) | 52.7 | inactive | inactive | – |
| Cc1nc(-c2ccc(Cl)cc2)ccc1C(=O)N/N=C/c1ccc(O)cc1 | 3.9 (≈ 10.7 µM) | 19.3 | 17.3 | 20.3 | 18.3 | 19.2 | 15.6 (≈ 42.7 µM) | 3.9 (≈ 10.7 µM) | 7.81 (≈ 21.3 µM) | 3.9 (≈ 10.7 µM) | 3.12 (≈ 8.53 µM) | 53.21 mm | 500 (≈ 1370 µM) | 160 | inactive | inactive | – |
